# Assays:
# [1] = test system: Dmd C3333Y mice; test: Fibrotic area in the heart of treated Dmd C3333Y mice; assay type: in vivo, mouse; conditions: 4 to 24 weeks of age, AGR mimics 10 mg/kg subQ every three days, Nifenazone 10 mg/kg i.p. daily, n=5
# Procedure, shortened: (§1)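 Male and female Dmd WT and Dmd C3333Y mice were dosed from 4 weeks to 16 or 24 weeks of age. […] Groups were randomised by age and sex. Left ventricular values or cardiac fibrotic area percentage are reported as mean±SD, n=5/group, one-way ANOVA.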
# [2] = molecular target: TRIM63 (Homo sapiens, UniProt Q969Q1); test: Screen of small molecule inhibitors targeting TRIM63; assay type: biochemical; conditions: library of 2027 bioactive compounds; Ub-DMD (Lys3584) antibody, OD450
# Procedure, shortened: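 The library screen measured DMD poly-ubiquitination by sandwich ELISA, with His6-TUBE capture and Ub-DMD (Lys3584) antibody detection read at OD450. Background-subtracted mean absorbance per compound was normalised to DMSO-treated samples and expressed as log2 fold change.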
# [3] = Blood biochemistry; assay type: in vivo, mouse; conditions: Dmd C3333Y mice from 4 weeks of age; AGR mimics 10 mg/kg subQ every three days; Nifenazone 10 mg/kg i.p. daily
# [4] = test system: hiPS-SkMCs; test: Immunoprecipitation and immunoblotting in hiPS-SkMCs; assay type: cell-based, human; conditions: IB; for Ub-DMD in K3584R mutant knockin BMD iPS-SkMCs: GM04981 K3584R
# [5] = test system: Dmd C3333Y mice; test: Echocardiography; assay type: in vivo, mouse; conditions: 4 to 24 weeks of age, AGR mimics 10 mg/kg subQ every three days, Nifenazone 10 mg/kg i.p. daily, n=5
# Procedure, shortened: as §1
# [6] = test system: Dmd C3333Y mice; test: IF staining of DMD and Ub-DMD; assay type: in vivo, mouse; conditions: Dmd C3333Y mice QUA, AGR mimics 10 mg/kg subQ every three days, Nifenazone 10 mg/kg i.p. daily, n=5
# Procedure, shortened: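 Quadriceps sections from Dmd WT and Dmd C3333Y mice on control or test mimics, vehicle, or daily i.p. drug were immunostained for DMD and Ub-DMD (Lys3584). Intensity was quantified from average staining intensity and percentage of positively stained cells. Mean±SD, n=5 animals/group, one-way ANOVA.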
# [7] = test system: Dmd C3333Y mice; test: Forelimb grip strength test of treated Dmd C3333Y mice; assay type: in vivo, mouse; conditions: AGR mimics 10 mg/kg subQ every three days, Nifenazone 10 mg/kg i.p. daily
# [8] = test system: mdx mice; test: IF staining of DMD and Ub-DMD in QUA of mdx mice with PPMO23 exon skipping; assay type: in vivo, mouse; conditions: PPMO23 15 mg/kg i.v. biweekly alone, or with AGR-H19 10 mg/kg s.q. every three days or Nifenazone 10 mg/kg i.p. daily; 4 to 24 weeks of age; n=5
# Procedure, shortened: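 Controls were male C57BL/10J mice on scramble RNA plus vehicle, and mdx mice on scramble. Quadriceps were immunostained for DMD and Ub-DMD, and intensity was scored as average intensity × percentage positive cells. Mean±SD, n=5/condition, one-way ANOVA.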
# [9] = test system: hiPS-SkMCs; test: IF staining / IB of DMD and Ub-DMD; assay type: cell-based, human; conditions: iPS-SkMCs and iPS-CMs derived from BMD patients; Nifenazone 10 μM, 72 hours
# Procedure, shortened: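 Skeletal muscle cells came from iPSCs reprogrammed from fibroblasts of a healthy donor (GM09503) and four BMD donors (GM04981, GM02298, GM05089, GM04569). iPSCs were kept feeder-free on Matrigel in mTeSR1. For IF, myoblasts on collagen I-coated coverslips grew to confluence, then spent 4 days in myotube medium before 4% paraformaldehyde fixation. IF intensity combined average staining and percentage of positive cells; n=5 independent experiments, two-way ANOVA. Immunoblots were repeated twice.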
# [10] = Body weight measurement; assay type: in vivo, mouse; conditions: Dmd C3333Y mice from 4 weeks of age; AGR mimics 10 mg/kg subQ every three days; Nifenazone 10 mg/kg i.p. daily
# Procedure, shortened: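 Weighed weekly in male Dmd WT (scramble- or vehicle-treated) and Dmd C3333Y mice during dosing from 4 weeks of age, to 16 weeks for the i.p. drug arm. AGR-Scr and AGR-H19 mut served as control mimics. Mean±SD, n=5 mice/group, two-way ANOVA.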
# [11] = Serum IGF1 and IGF2 concentration; assay type: in vivo, mouse; conditions: Dmd C3333Y mice; 10 mg/kg subQ every three days
# Procedure, shortened: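 Serum IGF1 and IGF2 were measured in Dmd WT and Dmd C3333Y mice under the treatment arms. AGR mimics were dosed from 4 weeks of age to 16 or 24 weeks. Mean±SD, n=5 mice/group, one-way ANOVA.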
# [12] = Pharmacokinetics; assay type: in vivo, mouse; conditions: biotin-labeled, 10 mg/kg single dose, wild type C57BL/6 mice, 3–72 hours; dot-blot, n=5 animals per time point
# Procedure, shortened: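 A single 10 mg/kg dose of biotinylated H19 mimic (i.p. or subQ) or AGR-H19 (subQ) was given to wild type C57BL/6 mice. Muscle, heart, liver, kidney and lung were taken at 3, 12, 24, 48 or 72 h. Small RNA was dot-blotted against a 2-fold standard series of 1 μg–1 pg and detected with streptavidin-HRP. Levels are given as ng/g tissue, with PK parameters from nonlinear regression. n=5/time point.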
# [13] = test system: indicated genes; test: RT-qPCR of indicated genes and microRNAs; conditions: Dmd C3333Y QUA; 10 mg/kg subQ every three days
# TRIM63, sequence (Q969Q1 whole entry): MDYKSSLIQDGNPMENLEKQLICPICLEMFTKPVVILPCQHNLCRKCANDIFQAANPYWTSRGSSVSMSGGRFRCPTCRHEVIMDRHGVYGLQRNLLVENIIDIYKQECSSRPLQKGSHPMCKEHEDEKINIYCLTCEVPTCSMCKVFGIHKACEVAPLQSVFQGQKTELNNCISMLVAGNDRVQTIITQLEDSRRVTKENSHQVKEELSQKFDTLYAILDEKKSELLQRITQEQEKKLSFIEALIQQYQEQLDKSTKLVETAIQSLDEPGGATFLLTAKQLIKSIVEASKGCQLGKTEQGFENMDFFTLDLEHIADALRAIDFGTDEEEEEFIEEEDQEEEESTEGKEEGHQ
Inhibition of the enzymatic activities of TRIM63 in vitro (screen) [2],Compound,Fibrotic area in the heart [1],Liver or kidney function [3],Ub-DMD in K3584R mutant knockin BMD iPS-SkMCs [4],Ub-DMD in hiPS-SkMCs upon NIF treatment ([4]; vehicle or NIF),Heart function (left ventricular ejection fraction and fraction shortening) [5],Dystrophin level in skeletal muscle [6],Ub-DMD level in skeletal muscle [6],Muscle strength [7],Dystrophin protein in skeletal muscle of mdx mice [8],Ub-DMD (poly-Ub) in skeletal muscle of mdx mice [8],Dystrophin protein stability [9],Status of Ub-DMD (Lys3584) [9],Body weight [10],Serum IGF1/IGF2 [11],Amount in skeletal and cardiac muscles after dosing [12],Expression status of microRNAs tested [13]
effective inhibition,Cc1c(NC(=O)c2cccnc2)c(=O)n(-c2ccccc2)n1C [Nifenazone],reduced,minimally affected,minimally affected,inhibited,improved,restored,decreased,significantly improved,significantly increased,reduced,stabilized dystrophin,attenuated,minimally affected,–,–,–
–,N-terminal-ELTNEIPAELTNEIPA-Linker-5'-[2’-F-C][2’-F-U][2’-F-C][2’-F-U][2’-F-U][2’-F-U][2’-F-G][2’-F-U][2’-F-U][2’-F-U][2’-F-C][2’-F-U][2’-F-G][2’-F-A][2’-F-G][2’-F-C][2’-F-U][2’-F-U][2’-F-U][2’-F-C][2’-F-C][2’-F-U][2’-F-G][2’-F-U][2’-F-C][2’-F-U][2’-F-U][2’-F-U][2’-F-C][2’-F-C]-3' [AGR-H19],reduced,minimal effects,minimally affected,–,increased,elevated,reduced,improved,significantly increased,reduced,–,–,minimal effects,minimal effects,substantial amount,minimal effects
–,RXRRBRRXRRBRXB [PPMO23],–,–,–,–,–,–,–,–,partially restored,robust,–,–,–,–,–,–
